In PMC9136973 (ACS Central Science, 2022):
In brackets after ≈: the same amount, converted by molar mass.

Legend:
Hsp70, Hsp40, and Hsp27 = test: Immunoblot of heat shock response proteins in K562 cells; assay type: cell-based, human; conditions: 48 h, cytotoxic concentration
MOLT-4 cells = test: Xenotransplantation in zebrafish embryos; assay type: in vivo; conditions: 500 nM, 48 h
Outline: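 Wild-type TE zebrafish embryos at 32 hpf each received ~1 nL (~200) CFDA SE-labeled MOLT-4 cells into the perivitelline space, then 1 h at 28 °C. Well-engrafted embryos were treated with test compound (500 nM) or DMSO for 48 h at 35 °C, with development monitored. Embryos were dissociated through a 40 μm strainer and labeled cells quantified by flow cytometry. Fold change was taken against the DMSO-group mean.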

[1] = Aqueous thermodynamic solubility; assay type: physicochemical; conditions: phosphate-buffered saline, pH 7.4
[2] = target: recombinant Hsp90α CTD protein (Homo sapiens, UniProt P07900); test: Cell-free thermal shift assay; assay type: binding; conditions: 100 µM
recombinant Hsp90α CTD protein, sequence (P07900 563-732): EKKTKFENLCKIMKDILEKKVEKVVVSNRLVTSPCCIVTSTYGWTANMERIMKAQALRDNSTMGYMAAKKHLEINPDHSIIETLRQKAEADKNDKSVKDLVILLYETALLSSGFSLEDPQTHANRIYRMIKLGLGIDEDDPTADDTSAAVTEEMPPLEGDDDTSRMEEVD
Outline: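 Recombinant human Hsp90α CTD (residues 563–732, 5 μM) was mixed with test compound in 1× PBS, pH 7.5, and incubated for 2 h. SYPRO orange (6×) was added and samples were heated with increasing temperature up to 95 °C. Tm was compared with the DMSO vehicle control.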

In the case of CCNC(=O)c1noc(-c2cc(C(C)C)c(O)cc2O)c1-c1ccc(CN2CCOCC2)cc1 [AUY922], the “induction of heat shock response (expression of Hsp70, Hsp40, Hsp27)” value (Hsp70, Hsp40, and Hsp27) was “led to HSR induction”, the “toxicity on the development of xenotransplanted embryos” value (MOLT-4 cells) was “No toxicity” and the “number of transplanted MOLT4 cells vs DMSO-treated group” value (MOLT-4 cells; flow cytometry) was “significantly reduced”.
Cc1nccn1CC1CCc2c(c3ccccc3n2C)C1=O (centres unmarked) [Ondansetron] showed a solubility thermodynamic [1] of 95 µM (≈ 27.9 µg/mL).
For CO[C@H]1[C@H](OC(=O)c2ccc(C)[nH]2)[C@H](O)[C@@H](Oc2ccc3c(O)c(NC(=O)c4c[nH]c(C(=O)Nc5c(O)c6ccc(O[C@H]7OC(C)(C)[C@@H](OC)[C@H](OC(=O)c8ccc(C)[nH]8)[C@@H]7O)c(C)c6oc5=O)c4C)c(=O)oc3c2C)OC1(C)C [coumermycin A1], the “effect on thermal stability of Hsp90α CTD protein” value [2] was “stabilized”.
